Assay outcomes (PubChem BioAssay)
Hits are enriched below; roughly 1.9% of the tested compounds scored in any of these assays.
NPY-Y2 PAM-ag – potentiates or activates human NPY-Y2 receptor | P49146 | activation, % at 3.6 µM | cells expressing NPY-Y2, potentiator/agonist read-out | 220,000 compounds, 0.45% hits | AID 1359; in the data active means activation above about 27%;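 further: cells stimulated with NPY near EC25 plus isoproterenol at EC100; 0% = vehicle plus submaximal agonist and 100% = vehicle plus saturating agonist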
Target sequence (P49146 whole entry, looked up): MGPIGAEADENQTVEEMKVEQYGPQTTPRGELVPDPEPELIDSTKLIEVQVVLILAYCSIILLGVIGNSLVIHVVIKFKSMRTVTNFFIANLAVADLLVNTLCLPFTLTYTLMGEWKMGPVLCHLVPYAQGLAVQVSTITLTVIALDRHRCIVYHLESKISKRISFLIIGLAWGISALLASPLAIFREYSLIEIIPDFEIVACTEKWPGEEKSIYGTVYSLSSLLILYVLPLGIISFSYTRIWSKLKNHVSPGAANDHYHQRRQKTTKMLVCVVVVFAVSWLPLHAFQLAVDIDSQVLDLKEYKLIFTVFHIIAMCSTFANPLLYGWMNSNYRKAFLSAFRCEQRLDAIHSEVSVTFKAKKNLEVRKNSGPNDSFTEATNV
NPY-Y2 antag – NPY-Y2 (human) receptor antagonism | AID 793 | inhibition, % at 2.7 µM | 140,000 compounds, 0.99% hits | NPY-Y2 expressing cells, antagonist mode; in the data active means inhibition above about 17%;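 further: 0% = vehicle with agonist challenge and 100% = reference antagonist with challenge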
NPY Y1 blocker – blocks the human neuropeptide Y Y1 receptor | P25929 | AID 1040 | inhibition, % at 3.6 µM | HEK293-CNG Y1 cells, membrane potential fluorescence; NPY at EC95, then isoproterenol | 200,000 compounds, 1% hits;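 active means inhibition above the campaign mean inhibition of all tested compounds plus 3 SD, cut at about 20% in these data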;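 further: 0% = DMSO wells given NPY plus isoproterenol and 100% = isoproterenol alone without NPY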
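Material: HEK293 cells co-expressing NPY Y1 receptor and cyclic-nucleotide gated channel. Timing: compound incubation 1 h at room temperature, readout 45 min post-stimulation. Signal: fluorescence, membrane potential probe.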
NPY1 pot ag – human NPY-Y1 potentiation or agonism, primary screen; 220,000 compounds, 0.37% hits; activation, % at 3.6 µM; P25929; AID 1304; NPY-Y1 expressing cells, potentiator/agonist activation; in the data active means activation above about 33%, passing the limit was not always enough;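 further: cells stimulated with NPY at EC10 then isoproterenol at EC100; 0% = low agonist plus stimulus and 100% = saturating agonist plus stimulus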
Starred values were filed as active, the others as inactive; · = not tested or not shown.

SMILES | NPY-Y2 PAM-ag | NPY-Y2 antag | NPY Y1 blocker | NPY1 pot ag
COCC(=O)Nc1nc2ccccc2s1 | 63.7* | -0.3 | 0.9 | 108.3*
COc1ccc(NC(=O)COC(=O)CCCc2c[nH]c3ccccc23)cc1OC | -32.1 | 11.8 | 13.6 | -27.5
COc1ccccc1OCC(O)CNCc1ccc2c(c1)OCO2 (stereo not given) | 48.0* | · | · | 78.8*
C=CCOC(=O)c1cn(CC)c2nc(C)ccc2c1=O | 6.2 | · | -0.9 | -4.5
CC(C)c1ccc(NC(=O)c2csnn2)cc1 | 1.0 | -3.1 | 4.4 | 31.3
O=C(C(Sc1ccccc1)c1ccccc1)N1CCN(c2ccccc2F)CC1 (stereo not given) | -10.4 | 20.0* | 35.7* | -10.2
c1nc(N2CCN(Cc3ccc4c(c3)OCO4)CC2)c2[nH]cnc2n1 | 101.1* | 5.1 | 3.9 | 56.6*
N#Cc1c(NC(=S)NC(=O)c2ccccc2)sc2c1CCCC2 | 8.0 | 1.3 | -4.7 | -9.8
CCOC(=O)c1sc(N(Cc2ccccc2)C(=O)COC(=O)c2ccc(O)cc2)nc1C | -35.1 | 26.2* | 41.8* | -36.8
CC(C)CCC(O)(CCC(C)C)C(=O)NNc1ccccc1 | -0.9 | 12.7 | 15.3 | -6.8
CCC(=O)N1CCN(c2ccccc2NC(=O)Cc2ccccc2)CC1 | -16.7 | 16.4 | 24.0* | -17.2
CC(C)NC(=O)c1onc(CSc2ccc(Cl)cc2)c1C(=O)O | -16.9 | 9.1 | 13.1 | -26.0
O=C(NCc1cccs1)C1CCN(S(=O)(=O)c2ccccc2F)CC1 | 3.5 | · | · | 10.9
O=c1c2ccccc2nnn1CSc1ccc2ccccc2n1 | -3.5 | 4.5 | 1.0 | -1.5
Cc1cc(C)c(C(=O)CSc2nnc(N)s2)c(C)c1 | -1.0 | · | 0.9 | -5.4
CC1=CC(C)(C)N(C(=O)CSc2nnc(N)s2)c2c(C)cc(C)cc21 | 24.3 | 2.1 | 7.4 | 69.6*
COc1ccc(Cn2nnnc2C(c2cccs2)N2CCN(c3ccc([N+](=O)[O-])cc3)CC2)cc1 (stereo not given) | 6.9 | 0.3 | -6.2 | 3.1
Nc1nc(-c2ccc3c(c2)OCCO3)cs1 | -9.7 | 6.0 | 20.4* | -14.9
CC(C)COC(=O)Nc1nnc(SCCOc2ccccc2)s1 | -23.2 | 14.0 | 29.1* | -49.3
CCOC(=O)c1ccc(N2C(=O)C3CC=C(C)CC3C2=O)cc1 (stereo not given) | -25.6 | -0.1 | 24.8* | -26.9
COC(=O)c1onc(-c2c(Cl)cccc2Cl)c1C(=O)OC | 21.3 | · | · | 9.0
CC(C)(C)c1ccc(NC(=O)COC(=O)c2ccc(NS(=O)(=O)c3ccc(F)c(F)c3)cc2)cc1 | 7.8 | -4.0 | -9.0 | 5.0
O=C(CC1C(=O)N(c2ccc(Cl)cc2)C(=S)N1CCc1ccncc1)Nc1ccc(F)cc1 (stereo not given) | 52.2* | -2.5 | -7.6 | 60.9*
Cn1c(=O)c(C#N)c(-c2ccc(F)cc2)c2cc(C(=O)c3cc(Cl)cc(Cl)c3O)cnc21 | 92.2* | · | · | 57.6*
Cc1cccc(CC2CC(=O)N(c3nc4ccccc4s3)C2=O)c1 (stereo not given) | -7.1 | · | 12.5 | -7.0
SMILES | NPY-Y2 PAM-ag | NPY-Y2 antag | NPY Y1 blocker | NPY1 pot ag
O=C(C1CCN(CCCc2ccccc2)CC1)N(CCc1ccccc1)Cc1ccccc1 | 21.6 | 35.8* | 26.8* | -51.8
CCCOc1ccccc1Cn1c(=O)oc2ccc(C)cc21 | -28.9 | 21.0* | 20.3* | -42.5
COc1cccc(-c2cc(C(=O)Nc3ccc4c(c3)OCCO4)c3ccccc3n2)c1 | -5.4 | 3.9 | 2.8 | -11.3
Cc1nc(SCCCSc2n[nH]c(C)n2)n[nH]1 | 6.7 | 1.2 | 6.0 | 9.0
c1ccc2sc(NC3=NCN(CC4CCCO4)CN3)nc2c1 (stereo not given) | 5.1 | · | 0.8 | 8.4
CCOc1ccc(C2CC(c3ccc(F)cc3)n3ncnc3N2)cc1 (stereo not given) | 0.1 | 2.9 | 2.4 | 8.3
O=C(Nc1ccccc1-c1ccccc1)c1ccc(Cl)c([N+](=O)[O-])c1 | 29.1* | 0.1 | -9.4 | 71.4*
CN(C)C(CNC(=O)c1ccc2c(=O)n(-c3ccccc3F)c(=S)[nH]c2c1)Cc1ccccc1 (stereo not given) | 2.7 | · | 1.7 | 4.9
Cc1ccc(C(=O)Nc2ccccc2N2CCN(C(=O)C(C)C)CC2)cc1 | 4.1 | 3.6 | 14.1 | 9.8
COc1ccc([C@H](C)NC[C@H](O)c2ccc(O)c(NC=O)c2)cc1 | 79.4* | · | -9.1 | 58.6*
CC1CCC2C(=O)N(c3ccc(S(=O)(=O)c4ccccc4)cc3)C(=O)C2C1 (stereo not given) | 11.3 | -1.2 | -5.0 | 21.6
COc1cccc(OCC(O)CN2CCC(CN3C(=O)c4cccc5cccc(c45)C3=O)CC2)c1 (stereo not given) | 43.2* | · | 2.6 | 51.7*
O=C(Nc1nc2ccccc2n1CCOc1ccc(Cl)cc1)c1ccco1 | -90.5 | 31.4* | 24.1* | -101.7
CCCCCOc1ccc(Br)cc1CSC(=N)N | -2.8 | 35.2* | 45.9* | -99.4
Cc1n[nH]c(=S)n1/N=C/c1ccccc1OCc1ccc(Cl)cc1 | -20.7 | 87.5* | 28.0* | -38.8
CCCc1nc2ccccc2c(C(=O)OC(C)C(=O)NCc2ccc3c(c2)OCO3)c1CC (stereo not given) | -2.0 | 19.3* | 25.1* | -25.8
Cc1cc(C(=O)CSc2nc3ccccc3c(=O)[nH]2)c(C)n1CC1CCCO1 (stereo not given) | 7.8 | · | 0.5 | -9.5
CCOC(=O)C1(C(F)(F)F)N=C(c2cccnc2)OC(N2CCCCC2)=N1 (stereo not given) | -6.5 | 0.5 | -0.5 | -17.2
CCOC(=O)c1ccc(NC(=O)Cn2ncc(Cl)c(Cl)c2=O)cc1 | 17.6 | 1.5 | -8.7 | 58.8*
COc1ccccc1OCc1nc(C#N)c(N2CCCC2)o1 | 4.8 | · | 4.8 | -10.5
O=C(O)CN(c1ccccc1)S(=O)(=O)c1cc(C(F)(F)F)cc(C(F)(F)F)c1 | -5.0 | · | 4.2 | 4.2
COc1ccc(CNC(C)C(=O)Nc2ccc3ccccc3c2)cc1OC (stereo not given) | -8.8 | · | 6.0 | -12.6
CN(C)S(=O)(=O)c1cccc(NC(=O)CCNC(=O)c2ccccc2Cl)c1 | -14.2 | 2.3 | 0.5 | -6.7
CC(C)c1ccc(N2CCN(C(=O)c3ccccc3NC(=O)/C=C\C(=O)O)CC2)cc1 | -16.2 | -2.8 | -4.6 | -2.1
Cc1ccc(S(=O)(=O)N2CCCN(S(=O)(=O)c3ccc(C)cc3)CC2)cc1 | -0.6 | 1.1 | -5.3 | -3.7
SMILES | NPY-Y2 PAM-ag | NPY-Y2 antag | NPY Y1 blocker | NPY1 pot ag
CCOC(=O)c1c(-c2ccccc2)oc2ccc(O)c(CN(C)C)c12 | -35.4 | 25.1* | 22.4* | -49.4
COC(=O)N(NC(=O)C(O)(CCC(C)C)CCC(C)C)c1ccccc1 | -15.4 | 26.2* | 51.8* | -40.3
COc1ccc(-n2nc(C(=O)N3CCN(Cc4ccc5c(c4)OCO5)CC3)c3ccccc3c2=O)cc1 | 7.7 | 16.6 | -0.6 | 10.1
COc1ccccc1NC(=O)COc1ccc(Br)cc1CNC1CCCC1 | -9.6 | · | 21.1* | -20.4
COc1ccc(OC)c(NC(=O)C2CC(C)=C(C)CC2C(=O)O)c1 (stereo not given) | 5.5 | 0.7 | 3.3 | -4.6
CCOC(=O)c1c(NC(=O)CSc2nnc(C)s2)sc2c1CCCCC2 | -16.5 | 19.5* | 39.2* | -22.5
CN(CCOc1ccccc1)S(=O)(=O)c1ccc2oc3ccccc3c2c1 | -20.7 | 3.8 | 7.9 | -37.9
COc1ccc(NC(=O)C2=C(C)C(=O)OC23CCC(C)CC3)cc1Cl (stereo not given) | 58.5* | -0.5 | -5.6 | 48.4*
